{
  "source": "ChEMBL document CHEMBL1155578",
  "about": "“In vitro antiinflammatory effects of neolignan woorenosides from the rhizomes of Coptis japonica” (J Nat Prod, 2000)",
  "key": {"[1]": {"system": "RAW264.7", "experiment": "Antiinflammatory activity against mouse RAW264.7 assessed as inhibition of LPS-induced NO production after 24 hrs", "type": "functional, cell-based", "conditions": "RAW264.7, 24 h", "how_it_was_run": "(§1)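 RAW264.7 cells were plated at 1×10^6 cells/mL and held 18 h. Compounds were then added with LPS (1 µg/mL) for lines 1 and 3, or IFN-γ (50 U/mL) for line 2, and incubated 24 h. Supernatant nitrite was measured with Griess reagent (10 min, room temperature) at OD550 against a sodium nitrite standard curve. Detection limit was 0.5 µM. Results are mean ± SEM of four observations run in triplicate.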"}, "[2]": {"system": "RAW264.7", "experiment": "Antiinflammatory activity against mouse RAW264.7 assessed as inhibition of IFN-gamma-induced NO production after 24 hrs", "type": "functional, cell-based", "conditions": "RAW264.7, 24 h", "how_it_was_run": "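RAW264.7 mouse macrophages kept in RPMI 1640 with 10% FBS and antibiotics, 37 °C, 5% CO2. Cells pre-cultured 18 h at 1×10^6 cells/mL, then given graded compound concentrations plus IFN-γ (50 U/mL) for 24 h. Supernatant nitrite read by Griess reagent (10 min, room temperature) at OD550, quantified against a sodium nitrite standard curve. Mean ± SEM, four separate observations in triplicate.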"}, "[3]": {"system": "RAW264.7", "experiment": "Antiinflammatory activity against mouse RAW264.7 cells assessed as inhibition of LPS-induced TNFalpha production after 4 hrs by ELISA", "type": "functional, cell-based", "conditions": "RAW264.7, 4 h", "how_it_was_run": "(§2)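 Compounds were dissolved in vehicle (propylene glycol/ethanol/DMSO), kept at ≤0.1% final, and added with LPS (1 µg/mL) for 4 h. Supernatant TNF-α was measured by mouse TNF-α ELISA. Results are mean ± SEM of four observations in triplicate.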"}, "[4]": {"experiment": "Inhibition of IL2-dependent mouse CTLL2 cell proliferation after 48 hrs by MTT assay", "type": "functional, cell-based", "conditions": "CTLL-2, 48 h", "how_it_was_run": "(§3)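 CTLL-2 cells were washed free of IL-2 and FBS, then resuspended at 5×10^5 cells/mL in growth medium without IL-2. They were incubated with compounds plus IL-2 (50 U/mL) for 48 h at 37 °C and 5% CO2. Proliferation was read by MTT assay. Results are mean ± SEM of four observations.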"}, "[5]": {"system": "Splenocyte", "experiment": "Inhibition of Concanavalin A-stimulated cell proliferation in mouse splenocytes after 48 hrs by MTT assay", "type": "functional, cell-based", "how_it_was_run": "(§4)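 Splenocytes came from BALB/c male mice (eight weeks old); red cells were lysed with NH4Cl-Tris. Cells were cultured at 5×10^6 cells/mL with Con A (1 µg/mL) and compounds for 48 h. Results are mean ± SEM of four observations.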"}, "[6]": {"system": "RAW264.7", "experiment": "Antiinflammatory activity against mouse RAW264.7 cells assessed as inhibition of LPS-induced TNFalpha production at 80 uM after 4 hrs by ELISA", "type": "functional", "conditions": "RAW264.7, 4 h", "how_it_was_run": "as §2, with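 “RAW264.7 cells (2×10^6 cells/mL) were pre-incubated 18 h in RPMI 1640 with 10% FBS. Compounds” for “Compounds”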"}, "[7]": {"system": "RAW264.7", "experiment": "Antiinflammatory activity against mouse RAW264.7 cells assessed as inhibition of LPS-induced NO production at 80 uM after 24 hrs", "type": "functional", "conditions": "RAW264.7, 24 h", "how_it_was_run": "as §1"}, "[8]": {"experiment": "Antiinflammatory activity against mouse splenocytes assessed as inhibition of ConA-stimulated proliferation at 80 uM after 48 hrs by MTT assay", "type": "functional", "conditions": "Splenocyte", "how_it_was_run": "as §4"}, "[9]": {"experiment": "Inhibition of IL2-dependent mouse CTLL2 cell proliferation at 80 uM after 48 hrs by MTT assay", "type": "functional", "conditions": "CTLL-2, 48 h", "how_it_was_run": "as §3"}, "[10]": {"system": "RAW264.7", "experiment": "Antiinflammatory activity against mouse RAW264.7 cells assessed as inhibition of IFN-gamma-induced NO production at 20 uM after 24 hrs", "type": "functional", "design": "scale not given: the % may be the effect or the level left", "how_it_was_run": "as §1"}, "[11]": {"system": "SUP-T1", "experiment": "Cytotoxicity against human Sup-T1 cells at 80 uM after 48 hrs by MTT assay", "conditions": "SUP-T1, 48 h"}},
  "data": [
    {"smiles": "COC(=O)[C@@H](N)CCCNC(=N)N[N+](=O)[O-]", "note": "[L-NAME]", "values": [
      {"measurement": "IC50", "setting": "[1]", "result": 193, "unit": "µM"},
      {"measurement": "IC50", "setting": "[2]", "result": 116, "unit": "µM"}
    ]},
    {"smiles": "CCCC(=O)Nc1ncnc2c1ncn2[C@@H]1O[C@@H]2COP(=O)(O)O[C@H]2[C@H]1OC(=O)CCC", "note": "[BUCLADESINE]", "values": [
      {"measurement": "IC50", "setting": "[3]", "result": 28.9, "unit": "µM"},
      {"measurement": "IC50", "setting": "[4]", "result": 576, "unit": "µM"}
    ]},
    {"smiles": "C/C(O)=C(\\C#N)C(=O)Nc1ccc(C(F)(F)F)cc1", "note": "[TERIFLUNOMIDE]", "values": [
      {"measurement": "IC50", "setting": "[5]", "result": 6.7, "unit": "µM"},
      {"measurement": "IC50", "setting": "[4]", "result": 11.2, "unit": "µM"}
    ]},
    {"smiles": "COc1cc([C@@H]2Oc3c(OC)cc(/C=C/CO[C@@H]4O[C@H](CO)[C@@H](O)[C@H](O)[C@H]4O)cc3[C@H]2CO)cc(OC)c1OC", "note": "[WOORENOSIDE I]", "values": [
      {"measurement": "inhibition at 80 µM", "setting": "[6]", "result": 15.4, "unit": "%"},
      {"measurement": "inhibition at 80 µM", "setting": "[7]", "result": 34.7, "unit": "%"},
      {"measurement": "inhibition at 80 µM", "setting": "[8]", "result": 24.8, "unit": "%"},
      {"measurement": "inhibition at 80 µM", "setting": "[9]", "result": -5.4, "unit": "%"},
      {"measurement": "Activity", "setting": "[10]", "result": 8.5, "unit": "%"},
      {"measurement": "inhibition at 80 µM", "setting": "[11]", "result": 32.1, "unit": "%"}
    ]},
    {"smiles": "N[C@H]1CONC1=O", "note": "[LEVCYCLOSERINE]", "values": [
      {"measurement": "IC50", "setting": "[5]", "result": 3.5, "unit": "µM"}
    ]},
    {"smiles": "CC(=O)CCCCn1c(=O)c2c(ncn2C)n(C)c1=O", "note": "[PENTOXIFYLLINE]", "values": [
      {"measurement": "IC50", "setting": "[3]", "result": 247, "unit": "µM"}
    ]},
    {"smiles": "C[C@]12C=CC(=O)C=C1CC[C@@H]1[C@@H]2[C@@H](O)C[C@@]2(C)[C@H]1CC[C@]2(O)C(=O)CO", "note": "[PREDNISOLONE]", "values": [
      {"measurement": "IC50", "setting": "[3]", "result": 25.4, "unit": "µM"}
    ]}
  ]
}
